ABCG2 inh: inhibitors of human ABCG2 transporter, ABCB1 counter-screen; Q9UNQ0; IgMXP3 cells, JC-1 efflux, flow cytometry; inhibition, % at 6.6 µM; 190,000 tested, 0.1% active;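 active = inhibition above 80%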
Target sequence (Q9UNQ0 whole entry, looked up): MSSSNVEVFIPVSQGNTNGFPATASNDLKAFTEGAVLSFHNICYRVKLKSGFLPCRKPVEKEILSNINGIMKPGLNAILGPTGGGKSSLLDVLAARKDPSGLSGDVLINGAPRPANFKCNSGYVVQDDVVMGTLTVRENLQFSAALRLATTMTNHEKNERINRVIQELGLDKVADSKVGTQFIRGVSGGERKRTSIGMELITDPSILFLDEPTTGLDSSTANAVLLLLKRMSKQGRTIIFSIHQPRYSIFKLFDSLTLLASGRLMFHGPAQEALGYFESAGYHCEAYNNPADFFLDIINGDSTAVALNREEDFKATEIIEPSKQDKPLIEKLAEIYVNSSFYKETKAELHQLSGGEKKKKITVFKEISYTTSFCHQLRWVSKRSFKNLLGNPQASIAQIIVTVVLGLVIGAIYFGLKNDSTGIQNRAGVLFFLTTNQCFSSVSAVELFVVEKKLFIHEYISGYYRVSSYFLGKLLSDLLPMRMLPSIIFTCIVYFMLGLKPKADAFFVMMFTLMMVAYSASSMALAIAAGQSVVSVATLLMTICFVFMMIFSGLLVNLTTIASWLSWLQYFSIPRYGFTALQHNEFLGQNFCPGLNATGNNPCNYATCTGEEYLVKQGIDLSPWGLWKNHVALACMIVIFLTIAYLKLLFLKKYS
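Measure – % inhibition of efflux relative to nicardipine and DMSO · Test system – ABCG2 IgMXP3 and barcoded ABCB1 CCRF-Adr cell mix · Control set – nicardipine as high control, DMSO as low control · Compound – one concentration, 6.6 µM final · Signal – flow cytometry of retained JC-1 fluorescence · Timing – 10 min exposure at 25 °C with rotation, no wash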
Measles CPE: protection of cells from measles virus; 140,000 tested, 1.5% active; Measles virus-infected cells, CPE protection, absorbance; protection (pct of control), % at 4 µM; AID 841; in the data active = protection mostly above about 24%, no sharp cut-off; inactive = mostly below about 26%
ABCB1 inh: inhibitors of human ABCB1 transporter, ABCG2 counter-screen; P08183; 190,000 tested, 0.067% active; CCRF-Adr cells, JC-1 efflux, flow cytometry; inhibition, % at 6.6 µM; in the data active = inhibition above about 40%;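 also: higher value means more JC-1 retained so stronger ABCB1 efflux block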
FLuc inhib CS: counter-screen for luciferase assay inhibitors: firefly luciferase inhibition. P08659. ATPLite firefly luciferase biochemical luminescence, 10 min. 200,000 tested, 1.5% active. AID 1006. inhibition, % at 10 µM;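 active = inhibition above about 50% when tested at 10 µM, limit read from the data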
FLuc act counter: affects firefly luciferase, flagging false hits in luciferase stimulation screens; P08659; ATPlite luciferase biochemical, luminescence, 10 min; 0 = ATP-free wells, 1 = DMSO control; activation factor at 10 µM; 200,000 tested, under 10 active; AID 1027;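 active = luciferase activation factor, scaled between plate controls, of at least 2 with compound at 10 µM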
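System: cell-free luciferase reagent; medium: PBS as buffer for the ATP substrate; doses: test compounds dosed from 2 mM stocks in 100% DMSO; incubation: 10 min, room temperature; measured by: luminescence from luciferase reaction; read-out: luciferase activation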
Redox H2O2 prof: compounds producing H2O2 with reducing agent – biochemical, NIH compound library profiling, artefact control for MLSCN library redox annotation, primary screen. DTT-dependent redox cycling H2O2, phenol red/HRP absorbance; 100% = 100 µM peroxide control, 0% = buffer. activation, % at 10 µM. 200,000 tested, 0.03% active. AID 878;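 active = activation of at least 50% relative to the plate's high and low controls in the primary single-dose screen; inactive = activation below 50%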;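 also: compound incubated with DTT at 0.8 mM final as the reducing agent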
ABCB1 single pt: confirmation of human ABCB1 transporter inhibitors, ABCG2 counter-screen; shares compounds with ABCG2 inh; CCRF-Adr cells, JC-1 efflux, flow cytometry; inhibition, % at 6.6 µM; 270 tested, 7% active; AID 1451;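 active = inhibition of pump activity above 50%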
ABCG2 confirm: confirmation of human ABCG2 transporter inhibitors, ABCB1 counter-screen. 270 tested, 6% active. AID 1453. IgMXP3 cells, JC-1 efflux, flow cytometry. shares compounds with ABCG2 inh. inhibition, % at 6.6 µM;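 active = inhibition above 50%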
IgMXP3 autofluor: counter-screen for ABCG2 inhibitors: compound fluorescence in IgMXP3 cells | 270 tested, 30% active | fluorescence at 6.6 µM | AID 1480 | compound autofluorescence 488/530 nm, flow; hits give high values | shares compounds with ABCG2 inh;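 active = fluorescence in ABCG2-expressing cells above the plate's control-well mean plus 3 SD, cut at about 15 in these data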
CCRF-Adr fluor: CCRF-Adr autofluorescence flag for ABCB1 confirmation | shares compounds with ABCG2 inh | CCRF-Adr cells, compound autofluorescence 488/530 nm, flow cytometry; hits give high values | fluorescence at 6.6 µM | 270 tested, 30% active;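 active = fluorescence beyond the plate control mean plus 3 SD, with a fluorescence-to-maximum score over 2, cut at about 25 in these data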
A number is an active result; - = inactive; . = no result shown; + = active, no number. Compounds with a hit are over-represented: about 2.7% of the library has one in this group of screens.

SMILES	ABCG2 inh	Measles CPE	ABCB1 inh	FLuc inhib CS	FLuc act counter	Redox H2O2 prof	ABCB1 single pt	ABCG2 confirm	IgMXP3 autofluor	CCRF-Adr fluor
Cc1cc(NC(=O)c2cc([N+](=O)[O-])cc([N+](=O)[O-])c2)n(-c2ccccc2)n1	84	-	-	-	-	-	-	-	-	-
COc1cc(CC(=O)OCC(=O)Nc2cc([N+](=O)[O-])ccc2Cl)cc(OC)c1OC	81.0	-	-	-	-	-	-	-	21.1	-
CCC(=O)Nc1cccc(C(=O)OCc2cccc([N+](=O)[O-])c2)c1	93	.	-	-	-	-	-	-	-	-
Cc1ccccc1Cn1cc(S(=O)(=O)CC(=O)Nc2nccs2)c2ccccc21	83	-	-	-	-	-	-	-	-	-
COc1ccc(-c2cn3cc(Cl)ccc3n2)cc1OC	-	-	-	-	-	-	.	.	.	.
COc1cc(C(=O)N/N=C/c2ccc(OC)c(CN3CCN(c4ccc(F)cc4)CC3)c2)ccc1O	-	.	45.4	-	-	-	64.0	-	-	-
CNc1nc2cc([N+](=O)[O-])c([N+](=O)[O-])cc2nc1NC	123.6	-	-	-	-	-	-	69.3	20.8	30.5
COC(=O)[C@@]1(Cc2ccc(OC)cc2)[C@H]2c3cc(C(=O)N(C)C)[nH]c3C[C@H]2CN1C(=O)c1ccccc1	-	-	-	-	-	-	.	.	.	.
CCOc1ccc(NC(=O)c2ccc(OC)cc2)cc1	-	-	-	-	-	-	.	.	.	.
Cc1cc(C)c(C#N)c(SCc2c(F)cccc2[N+](=O)[O-])n1	92	-	-	-	-	-	-	52	-	-
CCCN(CCC)CCOc1cc(C)ccc1C(C)C	+	-	137.3	-	-	-	-	-	-	37.3
O=S(=O)(c1ccc(Br)cc1)N1CCN(c2cc(-c3ccccc3)nc3ncnn23)CC1	-	-	59.9	-	-	-	-	-	-	-
COc1cc(C(=O)Nc2ccc(S(=O)(=O)NC(C)C)cc2)cc(OC)c1OC	81.6	-	-	-	-	-	-	-	-	-
Cc1ccc(/C=C/C(=O)Nc2cccnc2)o1	-	-	-	-	-	-	.	.	.	.
CSc1nc(N2CCCC2)c2c(c1C#N)CC(C)(C)OC2	-	-	-	-	-	-	-	-	-	-
Cc1cc(N2CCC(C)CC2)n2ncc(-c3ccccc3)c2n1	-	-	-	-	-	-	.	.	.	.
O=C(NCc1ccccn1)c1cn(-c2ccccc2)nc1-c1ccc(Cl)cc1	82.6	-	-	-	-	-	-	-	22.1	149
N#Cc1cc(-c2ccccc2)nc(Oc2ccccc2)n1	-	-	-	-	-	-	.	.	.	.
Cc1ccc(-c2c(C(=O)NCc3ccc(F)cc3)oc(=O)c3ccccc23)cc1	83	-	-	-	-	-	-	-	-	-
COc1ccc(CCNC(=O)COC(=O)/C=C/c2ccc(OC)c(OC)c2)cc1	88.7	-	-	-	-	-	-	56.0	-	-
Fc1ccc(-c2nc3ccncc3[nH]2)cc1	-	-	-	-	-	-	.	.	.	.
COc1ccc(/C=N/NC(=O)c2ccccc2F)cc1CN1CCN(c2ccc(F)cc2)CC1	-	-	52.2	-	-	-	-	-	-	-
Cc1ccc(S(=O)(=O)Nc2cc(C(=O)Nc3cc(C)cc(C)c3)ccc2Cl)cc1	-	-	-	-	-	-	.	.	.	.
Cc1cc(/C=C2\C(=N)N3N=C(C(C)C)SC3=NC2=O)c(C)n1-c1ccccc1	-	.	-	-	-	-	.	.	.	.
CCCN1CNC(=S)N(c2cccc(C)c2C)C1	-	-	-	-	-	-	.	.	.	.
SMILES	ABCG2 inh	Measles CPE	ABCB1 inh	FLuc inhib CS	FLuc act counter	Redox H2O2 prof	ABCB1 single pt	ABCG2 confirm	IgMXP3 autofluor	CCRF-Adr fluor
O=c1[nH]cnc2cc(-c3ccccc3)sc12	-	-	-	-	-	-	.	.	.	.
CC(NC(=O)COC(=O)Cc1ccsc1)C1CC2CCC1C2 (configuration not stated)	132	-	-	-	-	-	-	-	-	-
CC(=O)Nc1ccc([N+](=O)[O-])cn1	-	-	-	-	-	-	.	.	.	.
CN(C)c1ccc(/C=C2\N=C(c3ccc(Cl)c([N+](=O)[O-])c3)NC2=O)cc1	83.4	.	83.0	-	-	-	-	-	74.7	93.7
CCOC(=O)c1cn2nc(-c3ccc(OC)cc3)cc2nc1C1CCN(C(=O)OC(C)(C)C)CC1	-	-	51.1	-	-	-	-	-	-	-
O=C1S/C(=C\c2ccc(N3CCOCC3)o2)C(=O)N1c1ccccc1	-	.	-	-	-	-	.	.	.	.
Cc1ccc(-c2csc3nc(SCC(=O)N(C)C)n(Cc4ccccc4)c(=O)c23)cc1	120.9	-	-	-	-	-	-	-	-	-
CN(C)S(=O)(=O)NCCNc1ccc(C(F)(F)F)cc1[N+](=O)[O-]	-	.	-	-	-	-	.	.	.	.
CCOC(=O)c1c(-c2ccccc2)csc1NC(=O)/C(C#N)=C/c1ccc(O)c(OC)c1	123	-	66	-	-	-	-	-	284	264
COc1ccc(CNC(=O)COC(=O)/C=C/c2cccc(Br)c2)cc1	-	.	-	-	-	-	.	.	.	.
COc1cc(C(=O)Nc2cc(C)ccn2)cc(OC)c1OC	-	-	-	-	-	-	.	.	.	.
O=c1[nH]c(/C=C2\C=Nc3ccccc32)c(O)n1Cc1ccccc1F	-	.	-	-	-	-	.	.	.	.
Cc1cc(C)c(-c2cc(NC(=O)CSc3n[nH]c(N)n3)n(-c3ccccc3)n2)cc1C	-	-	-	-	-	-	.	.	.	.
CN(C)CC(O)COc1cccc(OCC(O)CN(C)C)c1 (configuration not stated)	-	-	-	-	-	-	.	.	.	.
Cc1ccc2nc(/C(C#N)=C\c3ccc([N+](=O)[O-])o3)[nH]c2c1	-	-	60.6	-	-	-	-	-	41.8	47.1
c1csc(-c2cnc3ccccc3n2)c1	-	-	-	-	-	-	.	.	.	.
CC(Cc1cccs1)NC(=S)Nc1ccc(Cl)c(Cl)c1 (configuration not stated)	-	-	-	-	-	-	-	-	-	-

Screening results (PubChem BioAssay)
